ChEMBL document CHEMBL1781999, “Lead optimization of aryl and aralkyl amine-based triazolopyrimidine inhibitors of Plasmodium falciparum dihydroorotate dehydrogenase with antimalarial activity in mice” (J Med Chem, 2011)
In brackets after ≈: the same amount, converted by molar mass.

Assays:
[1] = test system: Plasmodium falciparum; test: Antimalarial activity against Plasmodium falciparum 3D7 infected in human A positive erythrocytes by [3H]hypoxanthine uptake assay in presence of serum in medium; assay type: functional, organism-based
Method in brief: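 Growth read by [3H]-hypoxanthine uptake. Each concentration run in quadruplicate and fitted to a four-parameter variable-slope log[I]-response model for 50% growth inhibition.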

[2] = biological target: T1, Dihydroorotate dehydrogenase (Plasmodium falciparum, UniProt Q54A96); test: Inhibition of His6-tagged recombinant Plasmodium falciparum dihydroorotate dehydrogenase expressed in Escherichia coli using L-dihydroorotate as substrate after 5 to 10 mins by DCIP dye-based assay
T1 sequence (Q54A96 whole entry): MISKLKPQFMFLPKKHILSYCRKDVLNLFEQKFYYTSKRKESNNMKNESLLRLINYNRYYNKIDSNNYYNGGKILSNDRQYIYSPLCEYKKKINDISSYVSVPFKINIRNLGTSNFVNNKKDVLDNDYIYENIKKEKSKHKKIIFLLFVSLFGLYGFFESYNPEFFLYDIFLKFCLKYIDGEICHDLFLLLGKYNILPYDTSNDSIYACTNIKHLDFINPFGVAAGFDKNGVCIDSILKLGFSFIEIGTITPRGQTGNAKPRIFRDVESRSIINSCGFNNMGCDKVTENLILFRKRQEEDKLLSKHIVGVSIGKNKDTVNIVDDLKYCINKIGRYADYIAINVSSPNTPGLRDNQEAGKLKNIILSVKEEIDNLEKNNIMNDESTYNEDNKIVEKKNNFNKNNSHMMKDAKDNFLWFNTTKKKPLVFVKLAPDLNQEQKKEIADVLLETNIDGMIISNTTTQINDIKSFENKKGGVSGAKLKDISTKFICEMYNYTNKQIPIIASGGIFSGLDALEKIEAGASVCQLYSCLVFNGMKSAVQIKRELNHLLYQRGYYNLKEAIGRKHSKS

[3] = Inhibition of His6-tagged recombinant Plasmodium berghei dihydroorotate dehydrogenase expressed in Escherichia coli using L-dihydroorotate as substrate after 10 to 15 mins by DCIP dye-based assay; conditions: in the assay text read “5 to 10 mins” for “10 to 15 mins”
Method in brief: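 Truncated soluble enzyme lacking the N-terminal membrane domain. Final concentrations: 0.2 mM L-dihydroorotate, 0.02 mM CoQD, 0.12 mM DCIP. Reaction started with 10 nM enzyme and read at 600 nm for 5–10 min at 20 °C. Inhibitor 0.01–100 μM in 3-fold steps, in triplicate. IC50 from a three-parameter fit of vi/vo from initial rates.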

[4] = biological target: Dihydroorotate dehydrogenase (quinone), mitochondrial (Homo sapiens, UniProt Q02127); test: Inhibition of His6-tagged recombinant human dihydroorotate dehydrogenase expressed in Escherichia coli using L-dihydroorotate as substrate after 5 to 10 mins by DCIP dye-based assay
Dihydroorotate dehydrogenase (quinone), mitochondrial, sequence (Q02127 whole entry): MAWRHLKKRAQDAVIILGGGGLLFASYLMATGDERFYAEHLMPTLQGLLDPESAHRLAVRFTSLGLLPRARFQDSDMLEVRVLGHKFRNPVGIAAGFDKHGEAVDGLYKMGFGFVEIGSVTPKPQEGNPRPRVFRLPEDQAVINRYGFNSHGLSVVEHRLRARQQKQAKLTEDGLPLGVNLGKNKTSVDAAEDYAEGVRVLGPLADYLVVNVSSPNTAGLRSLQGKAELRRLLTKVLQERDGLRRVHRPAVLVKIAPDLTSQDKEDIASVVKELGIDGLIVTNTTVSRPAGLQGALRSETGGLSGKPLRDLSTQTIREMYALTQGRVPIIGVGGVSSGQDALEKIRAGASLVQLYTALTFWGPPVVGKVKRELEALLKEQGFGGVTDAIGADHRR

[5] = Partition coefficient, log D of the compound at pH 7.4 by UV-HPLC analysis; conditions: octanol/water
[6] = Aqueous solubility of the compound in phosphate buffer at pH 6.5; assay type: physicochemical
Method in brief: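 Non-equilibrium solubility. Concentrated DMSO stocks were diluted into pH 6.5 phosphate buffer (final DMSO 1% v/v) and precipitation was monitored by nephelometry. Solubility is given as the concentration range just before a turbidity signal rose above background.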

[7] = Plasma protein binding in human by albumin chromatographic method; assay type: ADME, cell-free; conditions: read-out: PPB (converted)
[8] = test system: Liver microsomes; test: Intrinsic clearance in human liver microsome assessed per mg of protein at 1 uM after 60 mins by LC-MS analysis; assay type: ADME; conditions: microsomes, 1 h, 1 µM
Method in brief: (§1)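 Microsomal stability. Compound at 1 μM with liver microsomes (0.4 mg/mL protein) in 0.1 M phosphate pH 7.4 at 37 °C. Started with an NADPH-regenerating system plus MgCl2; controls lacked NADPH. Quenched with cold acetonitrile at time points up to 60 min. Parent loss measured by LC-MS and fitted to exponential decay to give CLint.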

[9] = test system: Liver; test: Intrinsic clearance in mouse liver microsome assessed per mg of protein at 1 uM after 60 mins by LC-MS analysis; assay type: ADME; conditions: microsomes, 1 h; method in brief: as §1
[10] = Inhibition of His6-tagged recombinant Plasmodium berghei dihydroorotate dehydrogenase expressed in Escherichia coli using L-dihydroorotate as substrate after 5 to 10 mins by DCIP dye-based assay
[11] = phosphate buffer, read-out: solubility

| Structure (SMILES) | EC50 [1] | IC50 [2] | IC50 [3] | IC50 [4] | further results |
| --- | --- | --- | --- | --- | --- |
| Cc1cc(NCc2ccccc2)n2ncnc2n1 | > 10 µM | > 100 µM |  |  |  |
| CCCCCc1ccc(Nc2cc(C)nc3ncnn23)cc1 | > 5 µM | 0.82 µM | 22 µM | > 100 µM |  |
| Cc1cc(Nc2ccc(C(C)(C)C)cc2)n2ncnc2n1 | 0.32 µM | 0.078 µM | 0.4 µM | > 100 µM | logD [5]: 3.4; solubility [6, 11]: 11 µM (≈ 3.09 µg/mL); fraction unbound [7]: 0.068; CL [8]: 43 µL/min/mg |
| C#Cc1ccc(Nc2cc(C)nc3ncnn23)cc1 | 5.1 µM | 1.1 µM | 4.1 µM | > 100 µM | logD [5]: 2.2; solubility [6, 11]: 100 µM (≈ 24.9 µg/mL); fraction unbound [7]: 0.182; CL [8]: 8 µL/min/mg; CL [9]: 27 µL/min/mg |
| CCc1c(C)nc2ncnn2c1Nc1ccc(C(C)C)cc1 | > 10 µM | 1.7 µM | 4.5 µM | > 100 µM |  |
| Cc1cc(NC2Cc3ccc(Br)cc3C2)n2ncnc2n1 (stereo not given) | 6.6 µM | 1.2 µM | 3.3 µM | > 50 µM |  |
| Cc1cc(NCCCc2ccccc2)n2ncnc2n1 | 25 µM | 26 µM |  |  | IC50 [10]: > 100 µM |
| CCc1c(C)nc2ncnn2c1Nc1ccc(OC(F)(F)F)cc1 | > 10 µM |  | 5.7 µM | > 100 µM |  |
| Cc1cc(Nc2ccc(C(C)(C)C#N)cc2)n2ncnc2n1 | 3.7 µM |  |  |  |  |
| COc1cc2c(cc1OC)CC(Nc1cc(C)nc3ncnn13)C2 | 7.7 µM | 4.6 µM | 41 µM |  |  |
| Cc1cc(NC2CCC2)n2ncnc2n1 |  | > 100 µM |  |  |  |
| Cc1cc(NCCc2ccccc2)n2ncnc2n1 | > 20 µM | 15 µM | 27 µM |  |  |
| Cc1cc(Nc2ccc(Cl)c(F)c2)n2ncnc2n1 | 3.5 µM | 0.55 µM | 1.3 µM | > 50 µM |  |
| FC(F)(F)c1ccc(Nc2cc(C(F)(F)F)nc3ncnn23)cc1 | > 10 µM | 1.7 µM | 2.3 µM | > 100 µM |  |
| FC(F)(F)c1ccc(Nc2cc(Cl)nc3ncnn23)cc1 | 3.4 µM | 0.17 µM | 0.13 µM | > 100 µM |  |
| Cc1cc(NC2CCCCCC2)n2ncnc2n1 |  | > 100 µM |  |  |  |
| Cc1cc(Nc2ccc3c(c2)OCO3)n2ncnc2n1 | 21 µM | 1.6 µM | 55 µM | > 100 µM | logD [5]: 1.6; solubility [6, 11]: 186 µM (≈ 50.1 µg/mL); CL [8]: 11 µL/min/mg |
| Cc1cc(Nc2ccc3ccccc3c2)n2ncnc2n1 |  |  |  |  | logD [5]: 3.2; solubility [6, 11]: 45 µM (≈ 12.4 µg/mL); fraction unbound [7]: 0.062 |
| Cc1cc(NC2CCCC2)n2ncnc2n1 |  | > 100 µM |  |  |  |
| Cc1cc(NCc2ccc(C(F)(F)F)cc2)n2ncnc2n1 |  | > 100 µM |  |  | IC50 [10]: > 100 µM |
| CCCCc1ccc(Nc2cc(C)nc3ncnn23)cc1 | 4.8 µM | 0.28 µM | 5.25 µM | > 100 µM | logD [5]: 3.6; solubility [6, 11]: 11 µM (≈ 3.09 µg/mL); fraction unbound [7]: 0.033; CL [8]: 36 µL/min/mg |
| CCc1nc(N)nc(N)c1-c1ccc(Cl)cc1 [PYRIMETHAMINE] | 0.023 µM |  |  |  | fraction unbound [7]: 0.13 |
| CCCCCCCCc1ccc(Nc2cc(C)nc3ncnn23)cc1 | > 5 µM | > 50 µM |  |  | IC50 [10]: > 100 µM |
| CCc1cc(Nc2ccc(C(F)(F)F)cc2)n2ncnc2n1 | 2.3 µM | 0.78 µM | 2 µM | > 100 µM |  |
| CCCCCCCc1ccc(Nc2cc(C)nc3ncnn23)cc1 | > 5 µM | 24 µM | > 50 µM |  |  |
| Cc1cc(NC2CC2)n2ncnc2n1 |  | > 100 µM |  |  |  |

| Structure (SMILES) | EC50 [1] | IC50 [2] | IC50 [3] | IC50 [4] | further results |
| --- | --- | --- | --- | --- | --- |
| Cc1cc(NC2CCc3cc(Cl)ccc3C2)n2ncnc2n1 (stereo not given) | 10 µM | 0.67 µM |  |  | IC50 [10]: 10 µM |
| Cc1cc(Nc2ccc(N(C)C)cc2)n2ncnc2n1 | 2.7 µM | 0.82 µM | 12 µM | > 100 µM | logD [5]: 2.2; solubility [6, 11]: 93 µM (≈ 25 µg/mL); CL [8]: 9 µL/min/mg; CL [9]: 226 µL/min/mg |
| Cc1cc(Nc2ccc3[nH]c(C(F)(F)F)nc3c2)n2ncnc2n1 | 25 µM | 21 µM | > 50 µM |  |  |
| Cc1cc(NC2CCCCCCCCCCC2)n2ncnc2n1 |  | 58 µM |  |  |  |
| Cc1cc(Nc2ccc(NC(C)(C)C)cc2)n2ncnc2n1 | > 5 µM | > 50 µM |  |  | IC50 [10]: > 100 µM |
| CCCc1ccc(Nc2cc(C)nc3ncnn23)cc1 | 6.8 µM | 0.99 µM | 9 µM | > 100 µM | logD [5]: 3.1; solubility [6, 11]: 187 µM (≈ 50 µg/mL); fraction unbound [7]: 0.065; CL [8]: 36 µL/min/mg |
| Cc1cc(NC2CCc3cc(F)ccc3C2)n2ncnc2n1 (stereo not given) | 2.5 µM | 0.63 µM | 1.9 µM |  |  |
| Cc1cc(NC2CCCCC2)n2ncnc2n1 |  | > 100 µM |  |  |  |
| Cc1cc(Nc2ccc(OCc3ccccc3)cc2)n2ncnc2n1 | > 10 µM | 5.4 µM |  |  | IC50 [10]: > 100 µM |
| CCCCCCc1ccc(Nc2cc(C)nc3ncnn23)cc1 | > 5 µM | 4.2 µM | 20 µM |  |  |
| CCCCCCCNc1cc(C)nc2ncnn12 | 13 µM | 8.6 µM | 55 µM |  |  |
| Cc1cc(Nc2ccc(CC(F)(F)F)cc2)n2ncnc2n1 |  | 2.5 µM | 8.8 µM |  |  |
| Cc1ccc(Nc2c3c(nc4ncnn24)CCC3)cc1F | 8.3 µM |  | 1.3 µM | > 100 µM |  |
| Cc1cc(Nc2ccc(OC(C)(C)C)cc2)n2ncnc2n1 | > 10 µM | 44 µM |  |  |  |
| Cc1cc(Nc2ccc(C(F)(F)F)c(C(F)(F)F)c2)n2ncnc2n1 | 2.3 µM | 0.54 µM | 0.55 µM |  |  |
| Cc1cc(NC2Cc3ccc(F)cc3C2)n2ncnc2n1 (stereo not given) | 1.3 µM | 0.61 µM | 1.4 µM | > 50 µM |  |
| Cc1cc(Nc2ccc(C3CC3)cc2)n2ncnc2n1 | 1.4 µM | 0.42 µM | 2.9 µM | > 100 µM | logD [5]: 2.7; solubility ([6]; buffer): > 377 µM; fraction unbound [7]: 0.132; CL [8]: 53 µL/min/mg; CL [9]: 287 µL/min/mg |
| Cc1cc(NOc2ccccc2)n2ncnc2n1 |  | > 100 µM |  |  | IC50 [10]: > 100 µM |
| CCc1ccc(Nc2cc(C)nc3ncnn23)cc1 | 3.3 µM | 0.61 µM | 3.9 µM | > 100 µM | logD [5]: 2.6; solubility [6, 11]: 25 µM (≈ 6.33 µg/mL); fraction unbound [7]: 0.12; CL [8]: 61 µL/min/mg |
| Cc1cc(Nc2ccc(N3CCCC3)cc2)n2ncnc2n1 | > 20 µM | 3.5 µM | > 50 µM |  |  |
| Cc1cc(NC2CCCCCCC2)n2ncnc2n1 |  | > 100 µM |  |  |  |
| Cc1cc(NCc2ccc(F)cc2)n2ncnc2n1 | > 10 µM | > 100 µM |  |  |  |
| Cc1cc(Nc2ccc3c(c2)CCC3)n2ncnc2n1 | 0.8 µM | 0.22 µM | 1 µM | > 100 µM | logD [5]: 2.9; solubility [6, 11]: 47 µM (≈ 12.5 µg/mL); fraction unbound [7]: 0.075; CL [8]: 77 µL/min/mg; CL [9]: 341 µL/min/mg |
| C=Cc1ccc(Nc2cc(C)nc3ncnn23)cc1 | 0.34 µM |  | 4.5 µM | > 100 µM | logD [5]: 2.4; solubility [6, 11]: 25 µM (≈ 6.28 µg/mL); fraction unbound [7]: 0.156; CL [8]: 32 µL/min/mg; CL [9]: 168 µL/min/mg |
| Cc1cc(Nc2ccc(SC(F)(F)F)cc2)n2ncnc2n1 | 0.27 µM | 0.61 µM | 1.2 µM | > 50 µM | solubility [6, 11]: 5 µM (≈ 1.63 µg/mL); fraction unbound [7]: 0.039; CL [8]: < 5 µL/min/mg; CL [9]: 119 µL/min/mg |
